Compound activity: PubChem BioAssay, Broad Institute
Most compounds without a hit are left out; they make up all but 1.7% or so of the library.
Cneo AK release = causes C. neoformans cell lysis. AID 651654. lysis activity, % at 15 µM. adenylate kinase release luminescence, 4 h; normalised: neutral wells 0, clomiphene wells 100. 0.2% of 360,000 active;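 active = mean lysis activity across replicates of at least 80%, whatever share of replicates individually reach that level; inactive = mean lysis activity below 80%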
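Signal: Adenylate kinase release luminescence | Assay system: Log-phase Cryptococcus neoformans yeast cells | Input: Cells at 5 × 10^6 per mL | Buffer or medium: Fresh YPD growth medium | Compound: Single dose | Schedule: Static 4 h at 37 °C with compound, 1 h detection | Controls: Clomiphene | Read-out: Luminescence rise reflecting yeast cell lysis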
CFTR F508del cor = CFTR F508del correction in bronchial cells; CFBE cells, YFP halide quenching; stimulated with forskolin plus potentiator P3; % fluorescence drop versus neutral controls; activity (quench increase), % at 7.58 µM; 0.36% of 350,000 active;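 active = mean added fluorescence quench of at least 8% versus neutral control, with both replicates also reaching 8%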;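 note: cells transiently co-express mutant CFTR-F508del with the halide-sensitive YFP; corrector assay measuring rescue of mutant channel to the surface after 24 h compound exposure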
CaV13 FRET inh = Primary screen for inhibitors of IQ motif and Ca2+-dependent inactivation inhibitor domain binding in CACNA1D, Förster resonance energy transfer in living cells, …; HEK cells, CFP/YFP FRET ICDI-IQ, plate reader, 10 min; percent FRET-ratio fall versus neutral wells; inhibition, % at 12.3 µM; 0.098% of 340,000 active; AID 743397;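 active = mean replicate inhibition of at least 30% and at least 1% of replicates passing that level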
rRNA inh HTS = selective bacterial rRNA inhibition in E. coli. E. coli WT GFP vs humanized-ribosome RFP mutants, fluorescence, 24 h; stronger effect = lower value; DMSO median 0, no signal -100. GFP signal change (wild-type ribosome), % (no concentration beside the values). 1.6% of 350,000 active. AID 720706;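 active = significant combined selectivity score with lowered wild-type GFP, culture density cut under 30%, mutant RFP and density less affected; inactive = any of these conditions unmet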
Large screens that a line does not name were inactive.

Cc1ccc(S(=O)(=O)N(C)C[C@@H]2OCCCC[C@@H](C)Oc3ccc(NC(=O)Nc4cccc5ccccc45)cc3C(=O)N([C@@H](C)CO)C[C@@H]2C)cc1	none (no result: CaV13 FRET inh)
C[C@@H]1CN([C@@H](C)CO)S(=O)(=O)c2ccc(C#CC3CC3)cc2O[C@@H]1CN(C)C(=O)C1CCCCC1	none (no result: Cneo AK release, CaV13 FRET inh)
OC[C@H]1[C@@H](c2ccc(-c3cccnc3)cc2)[C@@H]2CN(CC3CCOCC3)CCCCN12	none (no result: CaV13 FRET inh, rRNA inh HTS)
Cc1ccc(S(=O)(=O)CCCS(=O)(=O)c2ccc(C)cc2)cc1	none (no result: CFTR F508del cor, rRNA inh HTS)
Cc1cc(C(=O)COC(=O)c2ccc(Br)o2)c(C)n1C	rRNA inh HTS -23
O=C1NC[C@H](CCCCN2C[C@H](Cc3ccc(O)cc3)N(CCc3ccccc3)C(=O)C2=O)N(CC2CCCCC2)C1=O	rRNA inh HTS -27 (no result: Cneo AK release)
CN(C)CC1CC/C(=C\c2ccc(O)cc2)C1=O (stereo not drawn)	rRNA inh HTS -31.0 (no result: Cneo AK release)
Cc1ccc(C(=O)NC(=C(Cl)Cl)S(=O)(=O)c2ccc(Cl)cc2)cc1	rRNA inh HTS -24 (no result: Cneo AK release)
C/C=C/c1ccc2c(c1)[C@H]1[C@H](CCN1C(=O)Cc1cccnc1)[C@H](CO)N2C	none (no result: CaV13 FRET inh)
